According to ChEMBL document CHEMBL1153905, “Functionalized 3-benzylidene-indolin-2-ones: inducers of NAD(P)H-quinone oxidoreductase 1 (NQO1) with antiproliferative activity” (Bioorg Med Chem, 2009):

Legend:
[1] = Cytotoxicity against mouse Hepa-1c1c7 cells after 48 hrs by MTT assay; type: cell-based; conditions: hepa-1c1c7, 48 h
Method in brief: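 Murine hepatoma cells in α-MEM with 10% heat- and charcoal-treated fetal calf serum, passages 6–17; MTT read-out as for the cancer lines but with 48 h compound exposure. Highest concentration tested 25 µM. IC50 from survival-versus-concentration curve; mean and SD, n = 3.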

CYP1A1 [2] = target: T1, CYP1A1 (Mus musculus, UniProt P00184); test: Induction of CYP1A1 activity in mouse Hepa-1c1c7 cells assessed as induction ratio at 5 nM after 48 hrs by EROD assay relative to control; type: ADME, cell-based
T1 sequence (P00184 whole entry): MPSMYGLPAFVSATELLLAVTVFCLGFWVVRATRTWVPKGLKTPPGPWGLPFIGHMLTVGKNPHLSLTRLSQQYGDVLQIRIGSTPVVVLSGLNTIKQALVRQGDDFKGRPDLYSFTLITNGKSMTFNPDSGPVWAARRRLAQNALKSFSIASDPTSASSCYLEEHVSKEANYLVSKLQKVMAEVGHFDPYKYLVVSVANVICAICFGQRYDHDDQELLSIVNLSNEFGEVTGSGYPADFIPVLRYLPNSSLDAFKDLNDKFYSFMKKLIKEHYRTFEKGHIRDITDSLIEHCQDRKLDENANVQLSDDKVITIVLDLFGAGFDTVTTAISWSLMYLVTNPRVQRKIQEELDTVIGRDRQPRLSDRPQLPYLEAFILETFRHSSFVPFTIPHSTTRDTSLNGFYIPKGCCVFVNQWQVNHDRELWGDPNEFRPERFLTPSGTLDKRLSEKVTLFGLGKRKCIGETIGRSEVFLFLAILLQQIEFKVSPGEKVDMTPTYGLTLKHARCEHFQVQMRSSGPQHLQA
Method in brief: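 Hepa1c1c7 cells were seeded at 10,000 per well and grown 24 h. They were then exposed 48 h to compound (final DMSO 0.5% v/v) at about 4 × the NQO1 CD. After a PBS wash, cells got 5 µM 7-ethoxyresorufin plus 2 mM salicylamide in medium, 37 °C, 40 min. Resorufin was read at ex 530/em 590 nm, corrected for compound fluorescence. Ratio = (F treated − blank)/(F DMSO control − blank); mean ± SD, n = 3.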

[3] = target: NAD(P)H dehydrogenase [quinone] 1 (Mus musculus) (UniProt Q64669); test: Induction of NQO1 activity in mouse Hepa-1c1c7 cells assessed as induction ratio at 5 nM after 48 hrs by MTT assay relative to control; type: cell-based
Method in brief: (§1)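 Hepa1c1c7 cells, 10,000 per well, 24 h, were then treated 48 h (DMSO ≤0.5%). Digitonin/EDTA lysates were assayed for menadione-dependent MTT-formazan formation using a G6P/G6PDH NADPH-generating mix with FAD at pH 7.4. The reaction ran 5 min, was stopped with dicoumarol, and read at A590. Degree of induction = (A test − blank)/(A control − blank). Ratios were read off the induction–concentration plot at the EROD test concentration.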

[4] = Ratio of induction of NQO1 activity to induction of CYP1 activity in mouse Hepa-1c1c7 cells at 5 nM after 48 hrs
CYP1A1 [5] = target: T1, CYP1A1; test: Induction of CYP1A1 activity in mouse Hepa-1c1c7 cells assessed as induction ratio at 0.1 uM after 48 hrs by EROD assay relative to control; type: ADME, cell-based
Method in brief: (§2)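 About 10,000 Hepa1c1c7 cells/well cultured 24 h, then compound (0.5% DMSO final) for 48 h, at roughly 4 × the concentration doubling NQO1 activity. After PBS wash, cells given 5 µM 7-ethoxyresorufin plus 2 mM salicylamide, 37 °C, 40 min; resorufin fluorescence ex 530/em 590 nm, corrected for compound fluorescence. Ratio = (treated − blank)/(DMSO control − blank); mean ± SD, n = 3.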

[6] = target: NAD(P)H dehydrogenase [quinone] 1 (Mus musculus) (UniProt Q64669); test: Induction of NQO1 activity in mouse Hepa-1c1c7 cells assessed as induction ratio at 0.1 uM after 48 hrs by MTT assay relative to control; type: cell-based; method in brief: as §1
HCT-116 [7] = test: Antiproliferative activity against human HCT116 cells after 72 hrs by MTT assay; type: functional, cell-based; conditions: HCT-116, 72 h
Method in brief: (§3)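 Cells seeded at 10,000 (MCF7), 4000 (HCT116) or 5000 (CCL186) per well and grown 24 h; MCF7 and CCL186 in EMEM with pyruvate, glutamine, 10% FBS; HCT116 in McCoy's 5A with 10% FBS. Compounds from DMSO stocks (≤1% DMSO final), 72 h exposure; MTT 0.5 mg/ml for 3 h, formazan in DMSO read at 590 nm. IC50 from sigmoidal survival curve, three separate occasions.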

MCF7 [8] = test: Antiproliferative activity against human MCF7 cells after 72 hrs by MTT assay; type: functional, cell-based; conditions: MCF7, 72 h; method in brief: as §3
[9] = Antiproliferative activity against human CCL186 cells after 72 hrs by MTT assay; type: cell-based; conditions: CCL186, 72 h; method in brief: as §3
MCF7 [10] = test: Selectivity ratio of IC50 for human CCL186 cells to IC50 for human MCF7 cells
Method in brief: (§4)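 MTT assay. MCF7 and CCL186 cells were grown in EMEM/10% FBS, HCT116 in McCoy's 5A/10% FBS. Seeding was 10,000 (MCF7), 4000 (HCT116) and 5000 (CCL186) cells per well, 24 h. Compound exposure was 72 h, DMSO ≤1% final. MTT 0.5 mg/ml for 3 h, formazan dissolved in DMSO, A590. IC50 came from sigmoidal survival curves, with 3 separate occasions per concentration. Ratio = IC50 CCL186 / IC50 of the cancer line.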

[11] = Selectivity ratio of IC50 for human CCL186 cells to IC50 for human HCT116 cells; type: ADME, cell-based, HCT-116; conditions: CCL186 cells and HCT116 cells, read-out: Ratio IC50; method in brief: as §4
HCT-116 [12] = test: Cell cycle arrest in human HCT116 cells released from G1 block assessed as accumulation at sub G1 phase at 15 uM after 24 hrs by flow cytometry; type: functional
HCT-116 [13] = test: Cell cycle arrest in human HCT116 cells released from G2 block assessed as accumulation at sub G1 phase at 15 uM after 24 hrs by flow cytometry; type: functional
HCT-116 [14] = test: Cell cycle arrest in human HCT116 cells released from G1 block assessed as accumulation at G1 phase at 15 uM after 24 hrs by flow cytometry; type: functional
HCT-116 [15] = test: Cell cycle arrest in human HCT116 cells released from G2 block assessed as accumulation at G1 phase at 15 uM after 24 hrs by flow cytometry; type: functional
HCT-116 [16] = test: Cell cycle arrest in human HCT116 cells released from G1 block assessed as accumulation at S phase at 15 uM after 24 hrs by flow cytometry; type: functional
HCT-116 [17] = test: Cell cycle arrest in human HCT116 cells released from G2 block assessed as accumulation at S phase at 15 uM after 24 hrs by flow cytometry; type: functional
HCT-116 [18] = test: Cell cycle arrest in human HCT116 cells released from G1 block assessed as accumulation at G2/M phase at 15 uM after 24 hrs by flow cytometry; type: functional
HCT-116 [19] = test: Cell cycle arrest in human HCT116 cells released from G2 block assessed as accumulation at G2/M phase at 15 uM after 24 hrs by flow cytometry; type: functional
[20] = target: NAD(P)H dehydrogenase [quinone] 1 (Mus musculus) (UniProt Q64669); test: Induction of NQO1 activity in mouse Hepa-1c1c7 cells assessed as induction ratio at 0.05 uM after 48 hrs by MTT assay relative to control; type: cell-based; method in brief: as §1
CYP1A1 [21] = target: T1, CYP1A1; test: Induction of CYP1A1 activity in mouse Hepa-1c1c7 cells assessed as induction ratio at 0.05 uM after 48 hrs by EROD assay relative to control; type: ADME, cell-based; method in brief: as §2
CYP1A1 [22] = target: T1, CYP1A1; test: Induction of CYP1A1 activity in mouse Hepa-1c1c7 cells assessed as induction ratio at 10 uM after 48 hrs by EROD assay relative to control; type: ADME, cell-based; method in brief: as §2
[23] = target: NAD(P)H dehydrogenase [quinone] 1 (Mus musculus) (UniProt Q64669); test: Induction of NQO1 activity in mouse Hepa-1c1c7 cells assessed as induction ratio at 10 uM after 48 hrs by MTT assay relative to control; type: cell-based; method in brief: as §1

Sequence of NAD(P)H dehydrogenase [quinone] 1 (Mus musculus) (Q64669 whole entry): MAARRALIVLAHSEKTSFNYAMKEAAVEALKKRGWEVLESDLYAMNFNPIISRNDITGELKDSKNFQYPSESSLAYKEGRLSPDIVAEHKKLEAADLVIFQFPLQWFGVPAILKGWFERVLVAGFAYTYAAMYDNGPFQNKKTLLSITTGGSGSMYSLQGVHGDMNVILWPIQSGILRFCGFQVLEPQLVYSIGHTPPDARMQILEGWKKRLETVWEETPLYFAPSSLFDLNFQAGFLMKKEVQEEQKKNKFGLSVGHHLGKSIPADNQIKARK

O=C1Nc2ccccc2/C1=C1\C(=O)Nc2cc(C(F)(F)F)ccc21
IC50 [1]: > 25 µM
fold induction at 48 h, 0.005 µM (CYP1A1 [2]): 3.01
Ratio [3]: 2.99
Ratio [4]: 0.99

O=C1Nc2cc(C(F)(F)F)ccc2/C1=C1\C(=O)Nc2ccc(Cl)cc21
IC50 [1]: 9.8 µM
fold induction at 48 h, 0.005 µM (CYP1A1 [2]): 3.23
Ratio [3]: 2.96
Ratio [4]: 0.92

O=C1Nc2ccccc2/C1=C1\C(=O)Nc2ccccc21 [ISOINDIGO]
fold induction at 48 h, 0.1 µM (CYP1A1 [5]): 1.44
IC50 [1]: > 25 µM
Ratio [6]: 2.8

O=C1Nc2ccccc2/C1=C1\C(=O)Nc2ccc(Cl)cc21
IC50 [1]: 20.5 µM
fold induction at 48 h, 0.005 µM (CYP1A1 [2]): 2.31
Ratio [3]: 2.42
Ratio [4]: 1.05

O=C1Nc2cc(F)ccc2/C1=C\c1cccc(C(F)(F)F)c1
IC50 (HCT-116 [7]): 8.4 µM
IC50 (MCF7 [8]): 8.9 µM
IC50 [9]: 7.5 µM
Ratio IC50 (MCF7 [10]): 0.9
selectivity ratio [11]: 0.8
Activity (HCT-116 [12]): 12.68%
Activity (HCT-116 [13]): 2.49%
Activity (HCT-116 [14]): 64.93%
Activity (HCT-116 [15]): 64.15%
Activity (HCT-116 [16]): 8.04%
Activity (HCT-116 [17]): 8.82%
Activity (HCT-116 [18]): 14.58%
Activity (HCT-116 [19]): 25%
IC50 [1]: 2.2 µM
Ratio [20]: 3.31
fold induction at 48 h, 0.05 µM (CYP1A1 [21]): 1.23

O=C1Nc2ccccc2/C1=C\c1ccc(Cl)cc1Cl
fold induction at 48 h, 10 µM (CYP1A1 [22]): 1.21
IC50 [1]: 10.6 µM
Ratio [23]: 4.24

O=C1Nc2ccccc2/C1=C\c1cc(O)ccc1O
fold induction at 48 h, 10 µM (CYP1A1 [22]): 2.87
IC50 [1]: > 25 µM
Ratio [23]: 7.69

O=C1Nc2cc(Cl)ccc2/C1=C\c1cccc(C(F)(F)F)c1
IC50 (HCT-116 [7]): 3.8 µM
IC50 (MCF7 [8]): 7.5 µM
IC50 [9]: 6.6 µM
Ratio IC50 (MCF7 [10]): 1.7
selectivity ratio [11]: 0.9
Activity (HCT-116 [12]): 12.39%
Activity (HCT-116 [13]): 10.62%
Activity (HCT-116 [14]): 65.55%
Activity (HCT-116 [15]): 53.47%
Activity (HCT-116 [16]): 7.1%
Activity (HCT-116 [17]): 8.05%
Activity (HCT-116 [18]): 15.13%
Activity (HCT-116 [19]): 28.39%
IC50 [1]: 1.1 µM
Ratio [20]: 5.2
fold induction at 48 h, 0.05 µM (CYP1A1 [21]): 2.4
